Tested on: MS2 coat protein
Assay: apparent Kd, MS2 coat protein; higher = weaker binding; RNA-MaP array
Method in brief: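 The designed RNAs, transcribed from sequenced DNA templates on an Illumina sequencing chip, were incubated with fluorescently labeled MS2 coat protein at room temperature. Protein ranged from 1.5 nM to 3 μM, with 0.8–1.5 h incubation at the lowest and 10–20 min at the highest concentrations, in Tris-HCl pH 7.5 buffer with KCl, MgCl2, BSA, DTT, tRNA and Tween20, with or without input ligand. The median of per-cluster binding-curve fits gives the apparent Kd, and designs measured on fewer than 10 clusters were excluded.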

[1] = designed as: ON switch for flavin mononucleotide, no ligand
[2] = ligand present: flavin mononucleotide, designed as: ON switch for flavin mononucleotide
[3] = designed as: OFF switch for flavin mononucleotide, no ligand
[4] = ligand present: flavin mononucleotide, designed as: OFF switch for flavin mononucleotide
[5] = designed as: OFF switch for tryptophan, no ligand
[6] = ligand present: tryptophan, designed as: OFF switch for tryptophan
[7] = designed as: ON switch for theophylline, no ligand
[8] = ligand present: theophylline, designed as: ON switch for theophylline

Sequence | apparent Kd [1] [nM] | apparent Kd [2] [nM] | apparent Kd [3] [nM] | apparent Kd [4] [nM] | also measured
ACACCACAGCAGAAGGGUACAUUCUCCACGCGUACAGGAUAUGCGGACUCGGCGUCUCUGACAUGAGGAUCACCCAUGUUUUCU | 85.9 | 29.1 |  |  | 
CGCGUGUUCGAGGAUAUGGAACUGAUAUUAGACCCAGAAGGCGAGACAUGAGGAUCACCCAUGUGAGGACUAAC |  |  | 18.6 | 53.8 | 
UUUAACACCGGCAAGGAUAUUCUACAAAGAACAUGAGGAUCACCCAUGUCAACAAUCUACAUCACGAAGAAGGUGCAUCGGAUUAA | 17.4 | 9.95 |  |  | 
UCGGACCGAGGAUAUACAGUUCGUGAAGGUAAGAUACACAGACAUGAGGAUCACCCAUGUAGAAGGCGGAGUCC |  |  | 12.1 | 15.6 | 
AGAUAAUCUUGGGAUUUCGUACAUGAGGAUCACCCAUGUCCAGAGGAUAUGCAUAGACAGGCAUCGCAGAAGGCUGGUGAACAG | 35.4 | 27.6 |  |  | 
GGAAGCCGCUAGAAGGAAUAGCACGGGUGCUAAUUAGGAUAUAGUGUCCCAGCACAUGAGGAUCACCCAUGUAUAACACGAUCC | 20.1 | 16.9 |  |  | 
UGACCAUGCGAGAAGGCGUACAUGAGGAUCACCCAUGUUCGUAGAACAAUCGGGUAAGCAUGGCACGAGGAUAUCGCCAAUGCC |  |  | 23.1 | 93.6 | 
CUCUCGGCAGGAUAUCGGCAGAUAAACAUGAGGAUCACCCAUGUGUUCUUAAAAUUCCGUCGAGAAGGGCCGCGAU |  |  | 4.68 | 5.16 | 
UAAUCGUAGGCGGCCGCCACUUUUUGGUAGUGUCCAUUGUACACUCACAUGAGGAUCACCCAUGUAAGGACCGGGCCCGCAUCAG |  |  |  |  | apparent Kd [5]: 17 nM; apparent Kd [6]: 16.7 nM
GUACACUCCACAGGAUAUGGUGUAGACCCUACGCCAGAAGGGUGCGUGGGUACAUGAGGAUCACCCAUGUUAAGUUUACAUACG |  |  | 12.9 | 15.5 | 
ACGAAUCCCGUUCCGUGAGGACAUGAGGAUCACCCAUGUUGCAGAAGGGCCGAGCGGAUGGCGAGGCAGGAUAUGCCACAGAUC |  |  | 27.6 | 105 | 
AGCCCUCAAUCAGGAUAUGUGUGCAUCUAUUGACUUCUAACUAGACAUGAGGAUCACCCAUGUGAACAGAAGGGAUUGUAAUCA |  |  | 19.9 | 19.6 | 
UCACUCCUGAUGGAUACCAGUUACUAACGCAACAUGAGGAUCACCCAUGUGAACACUCAGAACCCUUGGCAGCCAGGAGAACGAA |  |  |  |  | apparent Kd [7]: 48.2 nM; apparent Kd [8]: 25.5 nM
AAAUAUCAGUAGAAGGGCAUUUAAUCGAGACAUGCAGGAUAUACCAAUAACAGAUAAUUCUACAUGAGGAUCACCCAUGUACAG | 12.7 | 9.19 |  |  | 
GGUCAGCAGUCGGCCGCCACUAGUAUACAUGAGGAUCACCCAUGUCCCUUGCGCCUCACCGAUUUUAGGACCGGGACACUGCCUG |  |  |  |  | apparent Kd [5]: 32.8 nM; apparent Kd [6]: 29.3 nM
UUGUGGGCGCUUCAGGAUAUCGCAAAAGAAACAUGAGGAUCACCCAUGUGGCCGAAGCAACUGGGCGAGAAGGGAAAGGCCCGAAG | 17.3 | 14.1 |  |  | 
UCCACACGUCAGAAGGAUGUAUCUACAAUUUUCAUAGGAUAUGACCAUGGAGAUGAUUCCACAUGAGGAUCACCCAUGUCUGCU |  |  | 288 | 239 | 
CGCCUAGGGUAUCAGGAUAUGACGGGCAUAACAUGAGGAUCACCCAUGUAAGAGUAGUACAGUUGUCAGAAGGGAUGAUCUAGAAU | 162 | 25.5 |  |  | 
GCGAUAGCUGUCAAGGAUAUGAGGCUGACCACAUGAGGAUCACCCAUGUUUACAACAAAAUAGAUUCAGAAGGUGACAACAAGUAG | 80.3 | 18.1 |  |  | 
CGCAGACAUGAGGAUCACCCAUGUACCAUGAACAGGAAUACAAGAAGGGCAAACUUUAGAUUGAUGCAGGAUAUUGUCACGAGA | 25.8 | 14 |  |  | 
UUCUUACAUGAGGAUCACCCAUGUUCUGAUAGAGCAGGAUAUGAUGGUUAGAAGUAGAAAUCAGAAGGGCUCCAUG | 100 | 19.8 |  |  | 
CGUCACCUAAAAGGAUAUCUACAAUACAGGAUUGCGUCUCACAUGAGGAUCACCCAUGUGUGUCCAGAGAAGGUUUCGGCACGU |  |  | 8.55 | 8.34 | 
AUGCAACAUGAGGAUCACCCAUGUGGUGAUACCAGUCGACAAGUAGACCCUUGGCAGCACAGCCGAUAUCGAGAGAGAUUUUUGG |  |  |  |  | apparent Kd [7]: 487 nM; apparent Kd [8]: 650 nM
CACGAUCGAGAAGAGUGCAACAUGAGGAUCACCCAUGUAUUCAGAAGGGCCACGACCUUAGUAGGGCAGGAUAUGAUACGAUAC | 26.2 | 19.9 |  |  | 
CGAUAUGAGGUCGAUACCAGCAGCUUCAAGCACAUGAGGAUCACCCAUGUCCAUUUUACUUGCCCUUGGCAGCGACUUUGGAAAC |  |  |  |  | apparent Kd [7]: 39.4 nM; apparent Kd [8]: 13.8 nM
AUAUAGGUAGGAUAUACAAUGAAUGGGCACCGUAAAACCAUACAUGAGGAUCACCCAUGUAGAAGGACCGGAAG |  |  | 7.86 | 12.5 | 
GACGGCUCUAAGGAGGAUAUGGGAAUCAGCACAUGAGGAUCACCCAUGUAAAUGCCUCGGCUGAACCAGAAGGCCUUGGUCAGGAC | 380 | 269 |  |  | 

Sequence | apparent Kd [1] [nM] | apparent Kd [2] [nM] | apparent Kd [3] [nM] | apparent Kd [4] [nM] | also measured
GUUACCAUGUCGGCCGCCACUAACAAGGUUAUGGCAAGUCUACACGACAUGAGGAUCACCCAUGUUAGGACCGGGACCCAUACCC |  |  |  |  | apparent Kd [5]: 13.4 nM; apparent Kd [6]: 14 nM
UAGUACCAAGUGAGGAUAUCUAAAGUCUAUGAAAGAGAGAAGGCACAUGAGGAUCACCCAUGUAACUAGGUGGG |  |  | 152 | 162 | 
ACUAGUAGGCAAGGAUAUGGCCUCAUAAGAUAGCCAGAAGGUGCUACGGACAUGAGGAUCACCCAUGUGCAGCUCGUACGGUGG | 367 | 155 |  |  | 
AAAAUACAUGAGGAUCACCCAUGUGCUUUCUAUUCAGGAUAUGGUGGUACAGUGGACAUACCAGAAGGGAAUGAAA | 11.1 | 8.34 |  |  | 
CUAACUCGUGUUAGGAUAUGGUAAGGGCUAGCCACCCAGAAGGAACAUGAGGAUCACCCAUGUCGACAGUCCCG |  |  | 17.8 | 49.1 | 
AGUGGGUGUUAUGAUACCAGCGUAAUACACAACAUGAGGAUCACCCAUGUGGAGCCUCGCCGCCCUUGGCAGCAUUGGGCCCGCA |  |  |  |  | apparent Kd [7]: 212 nM; apparent Kd [8]: 344 nM
GGGACCGCAGCGUCAUACAUGAGGAUCACCCAUGUUUUACUAAGAAGGAUUAGGAAAGUAAGCUAAUAGGAUAUUACAAGGACA |  |  | 22.4 | 15.6 | 
AUAUUUUCAGGAUAUCAACUUCACUACAUGAGGAUCACCCAUGUCCUCUAUUGUUUACUGUGAGAAGGGAAAGAGA |  |  | 1010 | 507 | 
CUAUCACAUGAGGAUCACCCAUGUAUGAUAAUCAUAGGAUAUAGUGCCAGCCAUAAUUUACUAGAAGGAUGUUUCU | 11.7 | 10.1 |  |  | 
AUCUAACAUGAGGAUCACCCAUGUCAGGAUAUUGCAGCCGUAGUAGGUCUAGUUUGUGCAAGAAGGGACAUCUC |  |  | 9.55 | 22.5 | 
AAUUGGAUCACAUGAGGAUCACCCAUGUCGGAAACUUUACUCAGAAGGAUGUGUACUUUUUCCACAUAGGAUAUGAGUACGACA |  |  | 69.5 | 74.6 | 
UCACAGUCCCAGAAGGCCUUGUCAGAUUCAUAAGGAGGAUAUGGAUUACAUGAGGAUCACCCAUGUGAAUACUUACAGAGCAAC | 79.3 | 15.4 |  |  | 
AUGCAUCUAGGAUAUGCGGUGAUUUACAUGAGGAUCACCCAUGUAGACCACCGGUCUAGAGCAGAAGGAGAUGUGG |  |  | 5.17 | 5.54 | 
AAUCUCUCUGCAGGAUAUGGUCGCUGAGCUACUCCAGAAGGGCAGUGAGUAAGAUCGUCAGACAUGAGGAUCACCCAUGUAUUU |  |  | 35.8 | 30.9 | 
CCGAAUCAAACUGAUAGUCUACAUGAGGAUCACCCAUGUGAAAAGGAUAUCUUUUGAACUGACGAAGAGAAGGUUUUAGAGGGU |  |  | 7.77 | 8 | 
AAGGCGUCAGGAUAUACGUCAUCUUCAAAUAACAUAACAAUACAUGAGGAUCACCCAUGUAGAAGGGACCAGCC |  |  | 6.37 | 6.46 | 
UAUUAACAAGGAUAUACAUGAGGAUCACCCAUGUGAAACUAUUUUAUAAUAACAACAAGUAGAAGGAGUUAAAA |  |  | 13.2 | 10.8 | 
GACAGUUUAUAGGAUAUCGACUCGACUGGGCAUCGAGAAGGAUAAACAUGAGGAUCACCCAUGUGUGGUAGGAA |  |  | 39.2 | 125 | 
GUAGAGCUCAUAGGAUAUACUCGACCGGAGGCAGUAGAAGGAUGCGUCAAAUACAUGAGGAUCACCCAUGUGAUGGUAAUCGUC |  |  | 13.6 | 14.4 | 
UAGAUAAGAAUCAAGGAUAUGAAAAGGCACACAUGAGGAUCACCCAUGUCAAGCACAAAAUGACGUCAGAAGGUGAUAAGCAGCAA | 57.6 | 35 |  |  | 
CUCCCUCAGUCAGGAUAUGUGUCUUCCCAACAGGACAUGAGGAUCACCCAUGUCGCAAGCAUGGGACAGAAGGGACAUGGAGCC |  |  | 23.8 | 19.6 | 
UCCACACAUGAGGAUCACCCAUGUUGACAUUAUUGAGGAUAUCGGAGUGAAGGUUCGGUUCGAGAAGGCAACCAGA | 19.8 | 14.8 |  |  | 
CUGUUUACAUGAGCCCGUCAUAUAUACGAUACCAGUUAAAGAUGAAACCCUUGGCAGCGUAGGACAUGAGGAUCACCCAUGUGCC |  |  |  |  | apparent Kd (designed as: OFF switch for theophylline, no ligand): 18.6 nM; apparent Kd (ligand present: theophylline, designed as: OFF switch for theophylline): 33.1 nM
GUAACACAUGAGGAUCACCCAUGUUCCGAUACCAGUAUUGAAGAUUACCCUUGGCAGCGGGUAGGUCGGAGUGGACGGCCCGAGC |  |  |  |  | apparent Kd [8]: 26.1 nM
AAGCGUAGCUAGGAUAUGUAAUGACGGCUUUGAACAGAAGGAGCUACAUGAGGAUCACCCAUGUGUCCGACACA |  |  | 15.9 | 125 | 
CGUUCCAGGGAGAAGGGCUACAAGAUCUUUCCAGCAGGAUAUCCCAACAUGAGGAUCACCCAUGUAGUCGUGUUAUUGGCUAUA | 243 | 86.4 |  |  | 
UACUGUCUAACGGCCGCCACUCAGUCUCGGUUGAUUAUCUUAAGUGACAUGAGGAUCACCCAUGUGAGGACCGGGUUGUGCAUAA |  |  |  |  | apparent Kd [5]: 76 nM; apparent Kd [6]: 136 nM

— the EternaBench riboswitch data
